The subject of data set [1] is OPM-2. As to the kind of experiment: Antitumor activity against human OPM2 cells xenografted in SCID-Beige mouse assessed as tumor growth inhibition at 100 mg/kg, po qd for 14 days measured twice per week during compound dosing relative to control. The data set is classed as functional. The note with it: OPM-2, po, 336 h, read-out: TGI. A digest of the protocol:
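OPM-2 multiple myeloma xenografts in mice dosed orally over 14 days. Either once daily at 100 mg/kg or twice daily at 50 mg/kg ×2, the same total dose. Tumor growth inhibition was calculated over the treatment period. Mean ± SE, n = 10 per group.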
On the technique in general: Xenograft models place foreign cells or tissue in a host animal.

Data set [2] can be described thus: Toxicity in po dosed SCID-Beige mouse administered once daily. In kind it is organism-based. The note with it: in vivo. A digest of the protocol:
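Oral once-daily dosing in mice bearing OPM-2 multiple myeloma xenografts. Tolerability was judged from mean body-weight loss over the course of the study.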

The target of data set [3] is Bromodomain-containing protein 4 (Homo sapiens, UniProt O60885). As to the kind of experiment: Inhibition of BRD4 (unknown origin) expressed in human H1299 cells co-expressing HPV16-LCR/E2 after 24 hrs by Bright Glo-luciferase reporter gene assay. In kind it is cell-based. A digest of the protocol:
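Target-engagement reporter in an H1299-derived line carrying a stably integrated E2 expression cassette and an HPV-LCR-driven luciferase reporter. The read-out is BRD4-dependent E2-mediated transcriptional repression. EC50 is the mean of two measurements.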
Background: A reporter such as luciferase makes a cellular process visible.

The test system of data set [4] is OPM-2. As to the kind of experiment: Antitumor activity against human OPM2 cells xenografted in SCID-Beige mouse assessed as tumor growth inhibition at 100 mg/kg, po bid for 14 days measured twice per week during compound dosing relative to control. The data set is classed as functional. The note with it: OPM-2, po, 336 h, read-out: TGI.
In data set [5] the target is Bromodomain-containing protein 7 (Homo sapiens, UniProt Q9NPI1). The data set is described as follows: Inhibition of human BRD7 (L125 to R254 residues) expressed in mammalian expression system by BROMOscan assay.
Data set [6] addresses Bromodomain-containing protein 9 (Homo sapiens) (UniProt Q9H8M2). As to the kind of experiment: Inhibition of human BRD9 isoform 1 (R130 to V259 residues) expressed in bacterial expression system at 1 uM by BROMOscan assay relative to control.
For data set [7], the target named is Chromatin remodeling regulator CECR2 (Homo sapiens, UniProt Q9BXF3). As to the kind of experiment: Inhibition of human CECR2 (P423 to D543 residues) expressed in bacterial expression system by BROMOscan assay.
Data set [8] concerns the target Histone acetyltransferase KAT2A (Homo sapiens, UniProt Q92830). The data set is described as follows: Inhibition of human GCN5L2 (E726 to K837 residues) expressed in bacterial expression system by BROMOscan assay.
For another data set, the target named is Protein polybromo-1 (Homo sapiens, UniProt Q86U86). The data set is described as follows: Inhibition of human PBRM1 bromodomain 5 (S645 to D766 residues) expressed in bacterial expression system by BROMOscan assay.
Sequence of Protein polybromo-1 (Q86U86 whole entry, the tested form may be a part): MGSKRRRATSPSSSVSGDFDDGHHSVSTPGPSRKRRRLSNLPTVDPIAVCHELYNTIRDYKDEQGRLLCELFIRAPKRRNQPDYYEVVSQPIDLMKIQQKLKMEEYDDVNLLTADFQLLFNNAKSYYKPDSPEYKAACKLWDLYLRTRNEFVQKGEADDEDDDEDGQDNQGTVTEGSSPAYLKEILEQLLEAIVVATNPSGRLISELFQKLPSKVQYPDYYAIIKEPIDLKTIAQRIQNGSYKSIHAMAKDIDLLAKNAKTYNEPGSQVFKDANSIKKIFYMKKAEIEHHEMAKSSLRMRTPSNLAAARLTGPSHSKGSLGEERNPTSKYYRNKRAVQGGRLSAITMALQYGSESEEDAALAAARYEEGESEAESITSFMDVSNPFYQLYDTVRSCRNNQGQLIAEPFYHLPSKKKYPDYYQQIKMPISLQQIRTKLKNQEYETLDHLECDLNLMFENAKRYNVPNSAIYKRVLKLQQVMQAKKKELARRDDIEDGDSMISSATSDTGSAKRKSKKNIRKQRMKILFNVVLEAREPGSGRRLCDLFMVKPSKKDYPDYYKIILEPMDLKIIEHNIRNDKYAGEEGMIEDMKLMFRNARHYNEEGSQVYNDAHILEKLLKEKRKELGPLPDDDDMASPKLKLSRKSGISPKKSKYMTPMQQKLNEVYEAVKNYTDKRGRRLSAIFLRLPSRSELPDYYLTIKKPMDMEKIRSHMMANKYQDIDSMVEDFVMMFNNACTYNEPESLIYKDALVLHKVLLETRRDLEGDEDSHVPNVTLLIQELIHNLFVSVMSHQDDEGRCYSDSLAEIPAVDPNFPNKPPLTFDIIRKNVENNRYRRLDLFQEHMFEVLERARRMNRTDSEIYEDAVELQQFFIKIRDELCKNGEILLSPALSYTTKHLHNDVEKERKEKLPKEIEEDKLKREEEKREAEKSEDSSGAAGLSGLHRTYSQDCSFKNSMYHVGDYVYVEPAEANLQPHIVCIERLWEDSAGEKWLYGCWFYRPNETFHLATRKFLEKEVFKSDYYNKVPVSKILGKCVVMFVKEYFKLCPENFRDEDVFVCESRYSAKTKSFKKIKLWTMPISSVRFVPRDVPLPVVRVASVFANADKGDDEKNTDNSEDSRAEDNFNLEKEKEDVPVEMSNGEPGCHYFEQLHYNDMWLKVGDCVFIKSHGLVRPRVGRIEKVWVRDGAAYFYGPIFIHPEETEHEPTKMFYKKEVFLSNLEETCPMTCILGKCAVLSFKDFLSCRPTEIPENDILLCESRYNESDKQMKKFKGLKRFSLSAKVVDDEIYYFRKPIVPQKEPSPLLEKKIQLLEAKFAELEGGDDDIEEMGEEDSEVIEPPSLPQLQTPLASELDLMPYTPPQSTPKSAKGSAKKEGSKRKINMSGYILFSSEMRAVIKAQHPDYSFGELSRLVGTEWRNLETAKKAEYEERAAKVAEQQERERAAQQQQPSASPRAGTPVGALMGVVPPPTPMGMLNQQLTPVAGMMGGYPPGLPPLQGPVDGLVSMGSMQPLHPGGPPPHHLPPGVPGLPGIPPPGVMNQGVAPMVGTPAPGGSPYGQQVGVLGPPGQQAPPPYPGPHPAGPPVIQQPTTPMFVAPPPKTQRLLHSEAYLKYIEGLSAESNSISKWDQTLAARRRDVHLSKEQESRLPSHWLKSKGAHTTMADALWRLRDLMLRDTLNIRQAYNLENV
For data set [9], the target named is Histone acetyltransferase KAT2B (Homo sapiens, UniProt Q92831). As to the kind of experiment: Inhibition of human PCAF (G715 to D831 residues) expressed in mammalian expression system by BROMOscan assay.
The target of data set [10] is SWI/SNF-related matrix-associated actin-dependent regulator of chromatin subfamily A member 2 (Homo sapiens, UniProt P51531). As to the kind of experiment: Inhibition of human SMARCA2 (S1377 to Q1486 residues) expressed in bacterial expression system by BROMOscan assay.
Sequence of SWI/SNF-related matrix-associated actin-dependent regulator of chromatin subfamily A member 2 (P51531 whole entry, the tested form may be a part): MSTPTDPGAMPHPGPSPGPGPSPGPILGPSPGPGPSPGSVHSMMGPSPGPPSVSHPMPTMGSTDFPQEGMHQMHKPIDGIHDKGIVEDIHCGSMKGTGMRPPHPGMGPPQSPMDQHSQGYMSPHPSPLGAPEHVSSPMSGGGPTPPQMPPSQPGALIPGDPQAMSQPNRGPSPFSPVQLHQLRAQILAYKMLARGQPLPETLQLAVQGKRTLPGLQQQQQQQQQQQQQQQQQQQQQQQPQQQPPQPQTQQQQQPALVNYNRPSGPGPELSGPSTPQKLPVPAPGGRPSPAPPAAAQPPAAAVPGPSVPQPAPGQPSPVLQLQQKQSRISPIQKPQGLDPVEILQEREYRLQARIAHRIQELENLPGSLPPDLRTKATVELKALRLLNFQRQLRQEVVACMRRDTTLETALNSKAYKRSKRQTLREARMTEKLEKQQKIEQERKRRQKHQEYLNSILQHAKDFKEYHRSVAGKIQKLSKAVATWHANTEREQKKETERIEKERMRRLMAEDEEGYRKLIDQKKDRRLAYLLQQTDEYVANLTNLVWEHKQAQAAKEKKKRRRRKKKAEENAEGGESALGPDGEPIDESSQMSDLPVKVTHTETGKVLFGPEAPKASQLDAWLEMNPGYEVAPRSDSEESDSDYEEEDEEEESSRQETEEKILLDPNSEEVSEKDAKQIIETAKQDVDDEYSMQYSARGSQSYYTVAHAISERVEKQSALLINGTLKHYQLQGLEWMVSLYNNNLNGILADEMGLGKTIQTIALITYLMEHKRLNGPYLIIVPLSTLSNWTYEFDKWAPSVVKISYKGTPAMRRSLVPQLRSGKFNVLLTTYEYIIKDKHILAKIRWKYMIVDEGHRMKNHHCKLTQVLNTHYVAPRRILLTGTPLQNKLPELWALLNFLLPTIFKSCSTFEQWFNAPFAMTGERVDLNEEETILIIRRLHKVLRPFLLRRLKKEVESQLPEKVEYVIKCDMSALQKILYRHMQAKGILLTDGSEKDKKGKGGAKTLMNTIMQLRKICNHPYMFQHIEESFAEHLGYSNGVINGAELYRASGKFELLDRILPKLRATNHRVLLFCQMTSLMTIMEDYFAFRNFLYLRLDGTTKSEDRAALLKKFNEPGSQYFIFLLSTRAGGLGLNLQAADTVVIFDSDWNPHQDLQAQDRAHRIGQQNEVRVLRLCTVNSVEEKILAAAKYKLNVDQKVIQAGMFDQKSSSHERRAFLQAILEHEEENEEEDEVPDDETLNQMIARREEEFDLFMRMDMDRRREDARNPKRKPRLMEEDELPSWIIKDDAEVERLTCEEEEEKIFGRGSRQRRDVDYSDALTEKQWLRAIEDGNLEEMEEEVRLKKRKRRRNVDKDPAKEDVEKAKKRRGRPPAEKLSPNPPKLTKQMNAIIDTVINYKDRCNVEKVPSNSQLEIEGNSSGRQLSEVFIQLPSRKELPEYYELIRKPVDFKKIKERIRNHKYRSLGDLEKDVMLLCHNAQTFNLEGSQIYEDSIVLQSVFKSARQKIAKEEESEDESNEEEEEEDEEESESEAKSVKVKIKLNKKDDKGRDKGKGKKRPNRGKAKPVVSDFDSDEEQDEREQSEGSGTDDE
Data set [11] concerns the target Transcription initiation factor TFIID subunit 1-like (Homo sapiens, UniProt Q8IZX4). The data set is described as follows: Inhibition of human TAF1L (Q1523 to D1654 residues) expressed in bacterial expression system by BROMOscan assay.
Data set [12] concerns the target Bromodomain-containing protein 1 (Homo sapiens, UniProt O95696). The data set is described as follows: Inhibition of human BRD1 (E556 to A688 residues) expressed in bacterial expression system by BROMOscan assay.
The target of a further data set is CREB-binding protein (Homo sapiens, UniProt Q92793). The data set is described as follows: Inhibition of human CREBBP (R1081 to G1197 residues) expressed in bacterial expression system by BROMOscan assay.
Data set [13] has as its target Bromodomain adjacent to zinc finger domain protein 2B (Homo sapiens, UniProt Q9UIF8). As to the kind of experiment: Inhibition of human BAZ2B (S2054 to S2168 residues) expressed in bacterial expression system by BROMOscan assay.
Data set [14] deals with SWI/SNF-related matrix-associated actin-dependent regulator of chromatin subfamily A member 4 (Homo sapiens, UniProt P51532). The data set is described as follows: Inhibition of human SMARCA4 (A1448 to S1575 residues) expressed in bacterial expression system by BROMOscan assay.
The test system of data set [15] is OPM-2. As to the kind of experiment: Antitumor activity against human OPM2 cells xenografted in SCID-Beige mouse assessed as tumor growth inhibition at 30 mg/kg, po qd for 21 days measured twice per week during compound dosing relative to control. The data set is classed as functional. The note with it: OPM-2, po, 504 h, read-out: TGI.
Data set [16] concerns Mus musculus. As to the kind of experiment: Toxicity in SCID-Beige mouse assessed as body weight loss at 30 mg/kg, po qd for 21 days measured during compound dosing relative to control. The note with it: in vivo, 504 h. In kind it is organism-based.
Data set [17] relates to OPM-2. The data set is described as follows: Antitumor activity against human OPM2 cells xenografted in SCID-Beige mouse assessed as tumor growth inhibition at 150 mg/kg, po qd for 21 days measured twice per week during compound dosing relative to control. The data set is classed as functional. Conditions: OPM-2, po, 504 h, read-out: TGI.
Data set [18] has as its system Mus musculus. The data set is described as follows: Toxicity in SCID-Beige mouse assessed as body weight loss at 150 mg/kg, po qd for 21 days measured during compound dosing relative to control. The data set is classed as organism-based. Conditions: in vivo, 504 h.

Sequence of Transcription initiation factor TFIID subunit 1-like (Q8IZX4 whole entry, the tested form may be a part): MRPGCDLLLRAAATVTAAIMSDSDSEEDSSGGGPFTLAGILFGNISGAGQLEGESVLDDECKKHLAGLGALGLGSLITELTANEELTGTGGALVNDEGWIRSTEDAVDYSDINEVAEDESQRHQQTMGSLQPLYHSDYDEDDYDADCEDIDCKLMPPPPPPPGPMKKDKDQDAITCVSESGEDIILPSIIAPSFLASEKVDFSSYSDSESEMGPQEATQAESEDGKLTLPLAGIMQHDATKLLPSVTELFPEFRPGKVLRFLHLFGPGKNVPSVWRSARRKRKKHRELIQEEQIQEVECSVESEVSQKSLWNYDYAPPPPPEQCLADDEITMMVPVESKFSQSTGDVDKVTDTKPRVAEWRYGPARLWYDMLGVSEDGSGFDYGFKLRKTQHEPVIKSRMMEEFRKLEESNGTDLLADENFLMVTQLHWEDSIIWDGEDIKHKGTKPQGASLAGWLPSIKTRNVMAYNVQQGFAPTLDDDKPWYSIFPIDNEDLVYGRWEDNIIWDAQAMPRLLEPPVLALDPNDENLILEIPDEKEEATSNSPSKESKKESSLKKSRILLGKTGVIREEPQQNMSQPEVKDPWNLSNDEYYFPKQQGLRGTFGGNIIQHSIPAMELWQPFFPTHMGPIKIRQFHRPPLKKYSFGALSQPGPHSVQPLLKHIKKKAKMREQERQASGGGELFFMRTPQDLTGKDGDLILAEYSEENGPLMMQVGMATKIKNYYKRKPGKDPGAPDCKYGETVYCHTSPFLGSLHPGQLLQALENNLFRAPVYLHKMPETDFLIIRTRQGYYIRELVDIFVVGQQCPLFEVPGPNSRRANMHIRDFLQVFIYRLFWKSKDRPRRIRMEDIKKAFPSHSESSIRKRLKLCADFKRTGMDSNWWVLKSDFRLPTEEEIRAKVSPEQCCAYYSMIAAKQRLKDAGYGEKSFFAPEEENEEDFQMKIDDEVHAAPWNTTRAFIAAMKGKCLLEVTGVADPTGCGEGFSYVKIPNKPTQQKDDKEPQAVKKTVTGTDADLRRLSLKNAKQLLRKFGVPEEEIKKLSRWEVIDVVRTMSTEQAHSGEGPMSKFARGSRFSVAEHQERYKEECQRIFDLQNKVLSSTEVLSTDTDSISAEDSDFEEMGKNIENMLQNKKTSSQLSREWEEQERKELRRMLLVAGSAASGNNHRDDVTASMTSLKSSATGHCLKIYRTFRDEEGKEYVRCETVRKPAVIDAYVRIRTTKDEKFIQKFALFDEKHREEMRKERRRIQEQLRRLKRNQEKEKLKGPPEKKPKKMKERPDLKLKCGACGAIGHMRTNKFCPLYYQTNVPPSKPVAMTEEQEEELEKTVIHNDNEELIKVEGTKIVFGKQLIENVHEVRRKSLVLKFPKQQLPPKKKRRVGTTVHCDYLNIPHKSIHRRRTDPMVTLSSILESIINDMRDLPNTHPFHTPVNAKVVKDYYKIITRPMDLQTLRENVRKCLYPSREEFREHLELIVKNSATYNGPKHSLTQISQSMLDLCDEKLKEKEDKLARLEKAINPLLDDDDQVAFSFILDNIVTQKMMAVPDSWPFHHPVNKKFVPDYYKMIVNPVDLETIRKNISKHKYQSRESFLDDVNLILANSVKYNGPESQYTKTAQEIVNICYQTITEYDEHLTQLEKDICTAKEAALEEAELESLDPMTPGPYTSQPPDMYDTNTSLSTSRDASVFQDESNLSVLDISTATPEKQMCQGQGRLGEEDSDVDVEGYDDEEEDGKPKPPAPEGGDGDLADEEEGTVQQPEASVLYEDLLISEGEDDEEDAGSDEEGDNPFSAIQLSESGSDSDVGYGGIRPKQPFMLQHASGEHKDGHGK

`Cc1[nH]c(-c2cc(NS(C)(=O)=O)ccc2Oc2ccccc2)c2c1C(=O)CCC2`: the inhibition in vivo at 100 mg/kg in the data set with OPM-2 [1] amounted to 53%; with OPM-2 [4], 73%. For the same compound, the MTD in [2] amounted to 100 mg/kg/day. The EC50 (as a rule, the concentration that produces a half-maximal response) in data set [3] was determined as 51 nM. Moreover, the IC50 (in general, the concentration that gives 50% inhibition) in [5] was > 1000 nM; in data set [7] it was > 1000 nM; in data set [8] it was > 1000 nM; on Protein polybromo-1, > 1000 nM; in [9], > 1000 nM; in data set [10], 1000 nM. Further, the IC50 in data set [11] was > 1000 nM; in [12], > 1000 nM; on CREB-binding protein, 1000 nM; in [13] it was > 1000 nM; in [14] it was > 1000 nM. Further, the inhibition (in general, the percentage by which the read-out fell short of the control) in data set [6] turned out to be 67%.
In turn, `Cn1cc(-c2cc(S(C)(=O)=O)ccc2Oc2ccc(F)cc2F)c2cc[nH]c(=O)c21` yielded an EC50 in data set [3] of 150 nM. Also, the inhibition in vivo at 30 mg/kg with OPM-2 [15] is 64%. The IC50 (in [5]; in data set [7]; in [8]; against Protein polybromo-1; in data set [10]; in data set [11]) was > 1000 nM in each case. The IC50 in data set [14] was > 1000 nM. For the same compound, in data set [6], the inhibition was 88%. Besides, the Activity in the data set with Mus musculus [16] is 1 to 3%.
In turn, `Cc1[nH]c(-c2cc(S(C)(=O)=O)ccc2Oc2ccc(F)cc2F)c2c1C(=O)NCC2` showed an EC50 in data set [3] of 290 nM. Also, in the data set with OPM-2 [17], the inhibition in vivo at 150 mg/kg is 68%. The IC50 in data set [12] is > 1000 nM; at CREB-binding protein, 1000 nM; in data set [13], > 1000 nM. Also, the Activity in the data set on Mus musculus [18] fell in the range of 1 to 3%.

These data come from ChEMBL document CHEMBL4038268, “Methylpyrrole inhibitors of BET bromodomains” (Bioorg Med Chem Lett, 2017).
